697 NFkB inh: lowers PMA/ionomycin-induced NF-kB signal in 697 B cells; 697 B-cell NF-kB luciferase reporter, 16 h; inhibition, % at 4 µM; AID 435022; 330,000 tested, 0.33% active; in the data active means inhibition above about 35%
Jurkat NFkB inh: lowers PMA/ionomycin-induced NF-kB signal in Jurkat cells; PMA/ionomycin-induced NF-kB luciferase reporter, luminescence; inhibition, % at 4 µM; 330,000 tested, 0.53% active; AID 435003; in the data active means inhibition above about 50%
HSF1 inh: HSF1 inhibition; NIH3T3-HGL HSE-luciferase, MG132-induced, luminescence 8 h; hits give low values; activity change, negative = inhibition, % at 7.5 µM (by protocol); 300,000 tested, 0.77% active;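 active means more than half of replicate wells show activity change below -50%, luminescence cut by over half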;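 further: luciferase reports HSF-1 transcriptional activity via heat shock element; 0% = median of DMSO wells and -100% = zero luminescence signal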
T cruzi inh: T. cruzi replication inhibition; inhibition, % (concentration not given with the values); 300,000 tested, 1.4% active; T. cruzi beta-gal in NIH3T3, luminescence, 90 h;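 active means mean inhibition across valid replicates above about 55%, limit read from the data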;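 further: signal also drops with host cell toxicity which is not excluded here; 0% = plate median of DMSO wells and 100% = zero luminescence signal; higher percent means less beta-gal luminescence so fewer parasites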
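Incubation – ≥90 h infection period, 3 h prior cell attachment · System – NIH/3T3 fibroblasts plus reporter T. cruzi · Doses – compound pinned at 50 nL/well, DMSO · Read-out basis – percent inhibition of parasite-derived β-gal signal · Signal – luminescent β-galactosidase signal after 60 min lysis · Also added – 5000 T. cruzi trypomastigotes/well · Medium – Low-serum DMEM with 2% FBS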
GPR7 antagonist: human neuropeptides B/W receptor 1 antagonism; P48145; GPR7-expressing cells, fluorescence antagonist assay; inhibition, % at 4.4 µM; 290,000 tested, 1.1% active; in the data active means inhibition above about 16%, passing the limit was not always enough;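 further: cells stimulated with the agonist NPW; 0% = agonist with vehicle and 100% = vehicle without agonist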
Target sequence (P48145 whole entry, looked up): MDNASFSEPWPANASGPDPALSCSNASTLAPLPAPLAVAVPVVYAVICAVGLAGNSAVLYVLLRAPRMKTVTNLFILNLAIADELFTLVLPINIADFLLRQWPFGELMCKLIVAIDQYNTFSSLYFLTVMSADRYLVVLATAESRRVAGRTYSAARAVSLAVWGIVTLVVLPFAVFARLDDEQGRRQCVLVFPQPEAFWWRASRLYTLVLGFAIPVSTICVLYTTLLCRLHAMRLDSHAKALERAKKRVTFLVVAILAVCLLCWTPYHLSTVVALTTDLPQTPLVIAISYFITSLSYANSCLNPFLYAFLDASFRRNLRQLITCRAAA
HSF-1 act: increases HSF-1 driven luciferase reporter signal; NIH3T3-HGL HSF-1 luciferase reporter, MG132, 8 h; 100% = twice DMSO control signal; activation, % at 9 µM; 300,000 tested, 1.7% active; AID 504408;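 active means mean replicate activation of at least 50% with a set share of replicates each reaching 50%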;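 further: 0% = median of the neutral control wells and 100% = twice that signal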
An asterisk follows results filed as active; . = not tested or not shown. The list is not random: actives were taken first. Their share in the collection is about 4.8%.

SMILES	697 NFkB inh	Jurkat NFkB inh	HSF1 inh	T cruzi inh	GPR7 antagonist	HSF-1 act
Nc1ccc(Br)c2cccnc12	-3	14	23	-17	-9	30
Cc1ccccc1C(=O)O/N=C1\CCS(=O)(=O)c2sccc21	-6	-44	47	-8	7	74*
O=C(Nc1ccc2nc(-c3ccc(Br)o3)[nH]c2c1)c1cccs1	-30	-12	13	69*	12	31
Cc1nc([N+](=O)[O-])c(Br)n1CC(=O)c1ccc(Br)cc1	-5	9	98	36	0	123*
COc1ccc(-c2cc(C(=O)N/N=C/c3ccc4c(c3)OCO4)c3ccccc3n2)c(OC)c1	-64	-3	2	4	-5	2
N=c1c(S(=O)(=O)c2ccccc2)cc2c(=O)n3ccccc3nc2n1C1CCCC1	-4	5	-2	4	-7	3
CSc1ncccc1C(=O)OCC(=O)c1ccccc1	13	6	17	-12	-13	12
Cc1ccc2[nH]c(=O)c(CN(Cc3cccs3)Cc3nnnn3Cc3ccccc3)cc2c1	2	19	24	32	-10	71*
Oc1ccc(N=Nc2ccc(Br)cc2)c(O)c1	-147	-4	10	60*	12	5
Nc1ccc2c(c1)C(=O)c1ccccc1-2	19	-21	-10	19	.	-3
Cc1ccc2nc(Cl)c3cc(C(=O)NCCCN4CCCC4)sc3c2c1	-11	-39	0	68*	-11	1
CCOC(=O)C(=Cc1ccc(F)cc1)C(=O)OCC	-14	3	122	-34	-11	126*
O=C(CS(=O)c1ccc(C(F)(F)F)cc1[N+](=O)[O-])Oc1ccccc1 (stereo not drawn)	-19	-39	172	-12	14	238*
Cc1ccc(Cn2cccc(-c3nc4ccccc4s3)c2=O)cc1	-105	-103	53	0	-7	106*
COc1ccccc1CN1CCNC(=O)C1CC(=O)NC1Cc2ccccc2C1 (stereo not drawn)	-2	11	5	0	-7	5
O=[N+]([O-])c1ccc(OCn2cncn2)cc1	16	11	3	-10	.	-3
O=[N+]([O-])c1ccc(S(=O)(=O)NCC(c2cccnc2)N2CCc3ccccc32)cc1 (stereo not drawn)	-2	4	0	70*	.	18
CC(=O)Nc1cc[n+](C(C)C(=O)c2ccc(Br)cc2)cc1 (stereo not drawn)	-11	20	0	-8	-2	-10
Cc1ccc(Cl)cc1NC(=S)N(Cc1cccnc1)Cc1ccccc1Cl	8	-9	7	72*	8	20
CCCCNC(=S)Nc1cccc(S(=O)(=O)NC2=NCCC2)c1	0	-13	-2	-13	.	-8
CCOc1ccc(OCCOCCN2CCc3ccccc3C2)cc1	0	10	-7	77*	19	-12
OC(COc1ccc(OCC(O)CN2CCCCCC2)cc1)CN1CCCCCC1 (stereo not drawn)	4	-24	-4	8	-3	-11
COc1ccc(Br)cc1C(=O)Nc1ccc(Cc2ccncc2)cc1	6	18	-28	73*	19	-34
Cc1cc(C)c2sc(NC(=O)c3ccc([N+](=O)[O-])o3)nc2c1	-23	5	54	59*	-3	77*
CC1(C)CSC(=NCCc2ccccc2)N1C(=O)c1ccc(C#N)cc1	7	8	-9	4	20*	-4
SMILES	697 NFkB inh	Jurkat NFkB inh	HSF1 inh	T cruzi inh	GPR7 antagonist	HSF-1 act
CCc1noc(C)c1C(=O)N1CCCC(C(=O)c2cc(F)ccc2OC)C1 (stereo not drawn)	-13	7	-6	55*	-11	-4
CCC(=O)Nc1c(S(=O)(=O)c2ccccc2)c2nc3ccccc3nc2n1C(C)c1ccccc1 (stereo not drawn)	10	0	41	6	-4	83*
Cc1ccccc1OCC(=O)Nc1ccc([N+](=O)[O-])cc1	14	-6	-70*	-4	12	-77
O=C(Nc1ccncc1)c1ccc(-c2ccccc2)cc1	-1	35	5	58*	3	12
COc1cccc(CNC(=O)COC(=O)c2nn(C)c(=O)c3ccccc23)c1	-34	-4	.	.	.	.
COc1cc(CC2COC(=O)C2(O)Cc2ccc(O)c(OC)c2)ccc1O (stereo not drawn)	-14	12	0	-21	.	-5
COc1ccc2nc(SCC(=O)Nc3ccc(S(=O)(=O)N4CCCC4)cc3)c(C#N)cc2c1	20	2	-5	28	-4	10
CCn1c2ccccc2c2nnc(SCC(=O)Nc3c(C)n(C)n(-c4ccccc4)c3=O)nc21	-8	-12	-8	9	-12	-27
CC(=O)c1ccc(Nc2nc(=O)c3cccnc3s2)cc1	-38	-2	17	-10	-3	29
CCN1CCN(C(=O)/C=C/c2cccc(Cl)c2)CC1	-9	-20	-1	5	3	-3
O=[N+]([O-])c1ccc(/C=C/c2ccc3cccc(O)c3n2)cc1	-168	-137	2	-5	25	-12
CC(=O)Nc1cc(C(=O)N2CCCC2)ccc1Sc1ccc(Cl)cc1	34	-12	-5	-12	3	7
CSc1ccc(CN(C)CCc2ccccn2)cc1	5	-32	-4	59*	3	-4
NCCCCC(=O)O	4	1	.	.	.	.
CCOC(=O)c1cc2c(=O)n3ccccc3nc2n(C(C)C)c1=NC(=O)c1c(-c2c(F)cccc2Cl)noc1C	20	3	-10	58*	-10	-2
CC(Sc1nnc(C2CC2)n1C1CC1)C(=O)N(C)Cc1cccc(F)c1 (stereo not drawn)	3	-7	.	.	.	.
CN(CC(=O)OCC(=O)NC1CCCC1)S(=O)(=O)c1ccc(Cl)cc1	-8	-3	.	.	.	.
CNC(=S)N/N=C/c1ccc(-c2cccc(C(=O)O)c2)o1	-31	-10	-60*	-1	-4	-66
CCN(CC)C(=S)SCC(=O)c1ccc(F)cc1	-200	-92	43	-16	-8	66*
CCCCn1c(N)c(N(CCC(C)C)C(=O)c2cccc(S(=O)(=O)N3CCN(C)CC3)c2)c(=O)[nH]c1=O	-9	19	0	0	.	-7
Cc1ccc(C(=O)Nc2cccc(C(F)(F)F)c2)cc1NC(=O)c1nccn1C	-17	1	-8	-23	.	-14
Cc1ccc(C(=O)NC(=S)Nc2cc(-c3nc4ccccc4s3)ccc2C)cc1	-156	-148	16	13	-14	59*
Cn1cc(Cl)c(C(=O)Nc2nc3ccc(Cl)cc3s2)n1	-107	-73	23	16	-3	57*
O=C(O)CCN1C(=O)c2ccccc2C1=O	-11	-16	-1	4	18*	-1

Screens deposited in PubChem by several laboratories.
